Activity calls are given as the source filed them. No cut-off for these calls is given here. Residues, ends and D or L forms follow the SMILES beside them. *: point of attachment. Cbz = O=C(OCc1ccccc1)*

In general, IC50 refers to the concentration needed to halve the response being measured. Read a low IC50 as greater potency.

Assay [1] deals with T1, Proteasome component C5 (Homo sapiens) (UniProt P20618).
T1 sequence (whole entry): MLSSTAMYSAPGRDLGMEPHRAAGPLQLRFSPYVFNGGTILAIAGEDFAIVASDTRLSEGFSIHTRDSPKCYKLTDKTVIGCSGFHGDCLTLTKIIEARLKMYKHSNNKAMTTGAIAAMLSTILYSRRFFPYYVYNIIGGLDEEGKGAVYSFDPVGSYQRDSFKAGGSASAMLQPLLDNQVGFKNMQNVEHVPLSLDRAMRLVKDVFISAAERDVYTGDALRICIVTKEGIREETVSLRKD
In words: Binding affinity to 20S proteasome beta-1 subunit in human erythrocyte at 1 uM after 0.5 hr by Western blotting analysis. In short, it runs like this: (§1)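 Purified human erythrocyte 20S core particle solution incubated with 1.0 µM dansyl-KF33955 for various times, then diluted directly in 2× denaturing buffer (urea/thiourea/CHAPS/Triton, pH 8.8). Proteins resolved by SDS-PAGE and transferred to PVDF. Labeled β subunits detected by immunoblot with anti-dansyl monoclonal antibody and ECL.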
(In general: In western blotting, separated proteins are transferred to a membrane and probed.)

The nature of assay [2]: Inhibition of trypsin-like activity of 20S proteasome in human erythrocytes. In short, it runs like this: (§2)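 Purified human erythrocyte 20S core particle (100–200 ng) mixed with inhibitors at varied concentrations in 25 mM HEPES pH 7.6, 0.5 mM EDTA, 0.03% SDS; SDS left out for the trypsin-like assay. Started by adding fluorogenic AMC substrate: Suc-LLVY-AMC (chymotrypsin-like), Boc-LRR-AMC (trypsin-like), Z-LLE-AMC (PGPH). Fluorescence read up to 1 h (ex 380, em 460 nm). Activity from slope; IC50 derived.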

Assay [3] can be described thus: Inhibition of chymotrypsin-like activity of 20S proteasome in human erythrocytes. In short, it runs like this: as §2
Assay [4] deals with T1, Proteasome component C5 (Homo sapiens). In words: Inhibition of MG132 binding to beta-1 subunit of 20S proteasome in human HeLa cells at 1 uM by Western blotting analysis. It counts as cell-based. In short, it runs like this:
(§3)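 Competition in intact HeLa cells. Cells were preincubated 1 h at 37 °C in serum-free medium with various concentrations of MG132, then given 1.0 µM dansyl-KF33955 for another hour. Cells were pelleted, lysed by sonication in urea/thiourea denaturing buffer, and resolved by SDS-PAGE. Remaining β subunit labeling was detected by anti-dansyl immunoblot.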

For assay [5], the target named is Proteasome Macropain subunit (Homo sapiens) (UniProt P49721). In words: Binding affinity to 20S proteasome beta2 subunit in human erythrocyte at 1 uM after 1 hr by Western blotting analysis. An outline of the steps:
as §1

For assay [6], the target named is T2, Proteasome Macropain subunit MB1 (Homo sapiens) (UniProt P28074).
T2 sequence (whole entry): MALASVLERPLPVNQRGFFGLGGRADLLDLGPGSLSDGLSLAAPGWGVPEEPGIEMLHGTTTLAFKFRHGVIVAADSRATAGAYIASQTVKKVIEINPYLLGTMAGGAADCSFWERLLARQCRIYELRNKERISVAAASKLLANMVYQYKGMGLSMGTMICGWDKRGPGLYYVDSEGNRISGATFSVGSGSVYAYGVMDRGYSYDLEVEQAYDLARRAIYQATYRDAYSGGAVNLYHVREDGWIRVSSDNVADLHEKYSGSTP
In words: Binding affinity to 20S proteasome beta5 subunit in intact human HeLa cells at 1 uM by Western blotting analysis. It counts as cell-based. To be noted: TDE = time-dependent effect. An outline of the steps:
(§4)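 Intact HeLa cells (RPMI 1640, 10% FCS) incubated with 1.0 µM dansyl-KF33955 at 37 °C in serum-free medium for varying times. Cells were pelleted, put in urea/thiourea denaturing buffer at 4 °C and sonicated. Lysates were run on SDS-PAGE and blotted to PVDF. Labeled β subunits were detected with anti-dansyl monoclonal antibody and ECL.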

The next assay has as its system HeLa. In words: Growth inhibition of human HeLa cells after 48 hrs by MTT assay. It counts as functional, cell-based. In short, it runs like this: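 HeLa cells grown in RPMI 1640 with 10% heat-inactivated fetal calf serum plus penicillin/streptomycin under 5% CO2. Inhibitors added at various concentrations for 48 h. Viability by MTT, absorbance at 570 nm. IC50 taken from growth inhibition.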
On the technique in general: Tetrazolium assays rely on reduction of a dye to a coloured formazan, in cell work by metabolically active cells.

For assay [7], the target named is T2, Proteasome Macropain subunit MB1 (Homo sapiens). In words: Binding affinity to 20S proteasome beta5 subunit in human erythrocyte at 1 uM by Western blotting analysis. In short, it runs like this: as §1
In assay [8] the target is Proteasome subunit beta type-5 (Homo sapiens) (UniProt P28074). In words: Binding affinity to 20S proteasome beta5 subunit in human erythrocyte at 1 uM after 0.5 hr by Western blotting analysis.
Assay [9] concerns the target T1, Proteasome component C5 (Homo sapiens). In words: Binding affinity to 20S proteasome beta-1 subunit in human erythrocyte at 1 uM after 1 hr by Western blotting analysis. In short, it runs like this:
as §1

For assay [10], the target named is Proteasome Macropain subunit (Homo sapiens) (UniProt P49721). In words: Binding affinity to 20S proteasome beta2 subunit in intact human HeLa cells at 1 uM by Western blotting analysis. It counts as cell-based. The conditions noted are these: TDE = time-dependent effect. An outline of the steps:
as §4

Assay [11] shares this target. In words: Binding affinity to 20S proteasome beta2 subunit in human erythrocyte at 1 uM by Western blotting analysis. An outline of the steps:
as §1

Assay [12] concerns the target T2, Proteasome Macropain subunit MB1 (Homo sapiens). In words: Binding affinity to 20S proteasome beta5 subunit in human HeLa cell extract at 1 uM by Western blotting analysis. It counts as cell-free. An outline of the steps:
(§5)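 26S proteasome extract from HeLa cells at 50–80% confluency. Cells were washed in ice-cold PBS and resuspended in pH 7.5 Tris buffer with sucrose, MgCl2, EDTA, DTT and 1 mM ATP. They were permeabilized with 0.025% digitonin for 5 min on ice, and the cytosol was recovered at 15,000g. The extract was labeled with 1.0 µM dansyl-KF33955 for various times, diluted in 2× denaturing buffer, resolved by SDS-PAGE and immunoblotted with anti-dansyl antibody.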

Assay [13] concerns the target Proteasome Macropain subunit (Homo sapiens) (UniProt P49721). In words: Binding affinity to 20S proteasome beta2 subunit in human HeLa cell extract at 1 uM by Western blotting analysis. It counts as cell-free. In short, it runs like this: as §5
For assay [14] the target is unchanged. In words: Inhibition of clasto-lactacystin binding to beta2 subunit of 20S proteasome in human HeLa cells at 1 uM by Western blotting analysis. It counts as cell-based.
Assay [15] has as its target T1, Proteasome component C5 (Homo sapiens). In words: Binding affinity to 26S proteasome beta-1 subunit in human HeLa cell extract at 1 uM by Western blotting analysis. It counts as cell-free. In short, it runs like this: as §5
Assay [16] addresses T2, Proteasome Macropain subunit MB1 (Homo sapiens). In words: Inhibition of clasto-lactacystin binding to beta5 subunit of 20S proteasome in human HeLa cells at 1 uM by Western blotting analysis. It counts as cell-based.
The target is the same in assay [17]. In words: Binding affinity to 20S proteasome beta5 subunit in human erythrocyte at 1 uM after 1 hr by Western blotting analysis. An outline of the steps:
as §1

Assay [18] shares this target. In words: Inhibition of MG132 binding to beta5 subunit of 20S proteasome in human HeLa cells at 1 uM by Western blotting analysis. It counts as cell-based. An outline of the steps:
as §3

For assay [19], the target named is Proteasome Macropain subunit (Homo sapiens) (UniProt P49721). In words: Binding affinity to 20S proteasome beta2 subunit in human erythrocyte at 1 uM after 0.5 hr by Western blotting analysis. In short, it runs like this:
as §1

Assay [20] has as its target T1, Proteasome component C5 (Homo sapiens). In words: Binding affinity to 20S proteasome beta-1 subunit in human erythrocyte at 1 uM by Western blotting analysis. An outline of the steps:
as §1

A short description of assay [21]: Inhibition of PGPH catalytic activity of 20S proteasome in human erythrocytes. An outline of the steps:
as §2

The target in assay [22] is T1, Proteasome component C5 (Homo sapiens). In words: Binding affinity to 20S proteasome beta-1 subunit in intact human HeLa cells at 1 uM by Western blotting analysis. It counts as cell-based. To be noted: TDE = time-dependent effect. In short, it runs like this:
as §4

Chain of Proteasome Macropain subunit (Homo sapiens) (P49721 whole entry): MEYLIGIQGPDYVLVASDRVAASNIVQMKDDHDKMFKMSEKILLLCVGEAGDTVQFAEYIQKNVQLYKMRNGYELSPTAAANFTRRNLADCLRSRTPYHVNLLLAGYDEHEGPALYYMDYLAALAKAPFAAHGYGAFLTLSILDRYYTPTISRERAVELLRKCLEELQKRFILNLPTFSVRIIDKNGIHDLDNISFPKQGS

Take `CC[C@H](C)[C@@H]1C(=O)O[C@H]1C(=O)N[C@H]1C[C@H]1C[C@H](NC(=O)[C@H](C)NC(=O)CCCCCNS(=O)(=O)c1cccc2c(N(C)C)cccc12)C(=O)OCc1ccccc1`: the outcome in [1], in [4], in assay [5], in [7], in [8] and in assay [9] was Active. In addition, the outcome in assay [11], in assay [12], in assay [13], in [14], in assay [15] and in assay [16] was Active. The outcome in [17], in assay [18], in [19] and in [20] was Active. For the same compound, the IC50 in [2] stood at 2100 nM; in assay [3], 29 nM; with HeLa, 9800 nM; in [21], 150 nM. The Activity result in assay [6], in assay [10] and in assay [22] was “tde” throughout.

Consider `CC(C)[C@H](O)[C@]12NC(=O)[C@H](C)[C@@H]1OC2=O`, for which the figures for the IC50 in assay [2], in assay [3] and in assay [21] were 690 nM, 29 nM and 8300 nM, respectively. The outcome in assay [14] and in assay [16] was Active.

Consider `CC[C@H](C)[C@@H]1C(=O)O[C@H]1C(=O)N[C@H]1C[C@H]1C[C@H](NC(=O)[C@H](C)N)C(=O)OCc1ccccc1`, for which the IC50 in assay [2] turned out to be 450 nM; in [3] it was 340 nM; in the assay with HeLa, 500 nM; in [21] it was 3700 nM.

In the case of `CC[C@H](C)[C@@H]1C(=O)O[C@H]1C(=O)N[C@H]1C[C@H]1C[C@H](NC(=O)[C@H](C)N)C(=O)O` [BELACTOSIN A], the half-inhibitory concentration (IC50) came to 4900 nM in assay [2], 820 nM in assay [3], 37000 nM with HeLa and 14000 nM in assay [21].

Regarding `CC(C)C[C@@H](C=O)NC(=O)[C@H](CC(C)C)NC(=O)[C@H](CC(C)C)NC(=O)OCc1ccccc1` [MG-132] (Cbz-Leu-Leu-Leu-aldehyde), the values for the concentration for half-maximal inhibition (IC50) in assay [2], in [3] and in assay [21] were 2100 nM, 11 nM and 120 nM, respectively. For the same compound, the result in assay [4] and in [18] was Active.

The values are drawn from ChEMBL document CHEMBL1152217, “Affinity labeling of the proteasome by a belactosin A derived inhibitor” (Bioorg Med Chem Lett, 2008).
